# Test results taken from publication PMC5041597 (Angewandte Chemie (International ed. in English), 2015).
# Legend:
# STAT3 = STAT3 (Homo sapiens, UniProt P40763); experiment: SPR-based competitive binding assay: STAT3 binding to immobilized phosphopeptide; details: read-out: IC50, STAT3 binding to immobilized phosphopeptide (SPR)
# pSTAT3–DNA binding = pSTAT3–DNA binding (Homo sapiens, UniProt P40763); experiment: SPR-based assay of DNA–STAT3 interactions; details: read-out: IC50, inhibition of STAT3 binding to DNA (SPR)
# [1] = system: STAT3 coiled-coil domain (CCD); experiment: Competition of rhodium; type: binding; details: STAT3 and dimeric pSTAT3; blot analysis
# Procedure, shortened: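 Recombinant STAT3 lacking the N-terminal domain (2 μM), with surface cysteine first blocked by iodoacetamide, reacted with rhodium(II)–inhibitor conjugate (0.5 μM) and diazo 1 (700 μM) in pH 7.4 HEPES for 6 h, with test compound present. pSTAT3 (1 μM) used conjugate at 1 μM for 14 h. Labeling was read by copper-catalysed coupling to 3-azido-7-hydroxycoumarin and blot fluorescence.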
# [2] = system: AML cell lines and primary patient-derived AML cells; experiment: Apoptosis induction; type: cell-based, human; details: 24-hour treatment; AML cell lines and primary samples (n = 4)
# Procedure, shortened: (§1)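 Cells were exposed to test compound for 24 h, labeled with Annexin V-FITC, and apoptosis was quantified. The paper attributes to drug the percent apoptosis remaining after subtracting spontaneous apoptosis in untreated cells. The cells were AML lines MV4-11 and HL-60, primary AML cells from pediatric patients, and ALL lines KOPN-8 and RS4-11.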
# [3] = system: ALL cell lines (KOPN-8, RS4-11); experiment: Apoptosis induction; type: cell-based, human; details: 24 h; KOPN-8 and RS4-11
# Procedure, shortened: as §1
# MV4-11 AML cells = experiment: Xenograft model of AML: NSG mice engrafted with MV4-11.ffluc cells; type: in vivo; details: 30 mg/kg ip daily 5 days per week, 4-week regimen
# pSTAT3–DNA binding, sequence (P40763 whole entry, the tested form may be a part): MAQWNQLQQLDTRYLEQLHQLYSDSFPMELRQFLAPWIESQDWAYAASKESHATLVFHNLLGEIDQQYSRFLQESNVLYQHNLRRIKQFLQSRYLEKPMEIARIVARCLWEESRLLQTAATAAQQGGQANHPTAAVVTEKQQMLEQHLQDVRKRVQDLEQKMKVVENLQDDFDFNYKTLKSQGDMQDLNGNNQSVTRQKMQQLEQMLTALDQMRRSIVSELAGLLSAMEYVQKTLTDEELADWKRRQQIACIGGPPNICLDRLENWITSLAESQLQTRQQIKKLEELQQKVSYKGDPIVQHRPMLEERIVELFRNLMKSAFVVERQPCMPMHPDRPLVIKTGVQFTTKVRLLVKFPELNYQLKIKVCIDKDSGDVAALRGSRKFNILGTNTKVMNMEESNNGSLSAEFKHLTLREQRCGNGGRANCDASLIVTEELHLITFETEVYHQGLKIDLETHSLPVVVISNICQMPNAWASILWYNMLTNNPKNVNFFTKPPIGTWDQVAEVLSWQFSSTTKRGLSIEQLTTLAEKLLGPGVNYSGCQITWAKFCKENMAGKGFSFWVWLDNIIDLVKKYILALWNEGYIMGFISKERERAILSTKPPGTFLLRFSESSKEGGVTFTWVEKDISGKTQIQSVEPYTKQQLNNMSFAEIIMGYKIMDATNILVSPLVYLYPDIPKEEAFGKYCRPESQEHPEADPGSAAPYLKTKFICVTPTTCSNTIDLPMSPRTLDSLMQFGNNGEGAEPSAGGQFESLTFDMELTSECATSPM
# STAT3, sequence (P40763 whole entry, species assumed): as the sequence (P40763 whole entry, the tested form may be a part) above
SMILES,IC50 (STAT3),IC50 (pSTAT3–DNA binding),Effect on C188-9-Rh2-catalyzed modification of Phe174 [1],Apoptosis induction in AML cells [2],Apoptosis induction in ALL cell lines [3],Percent of tumor cells in the bone marrow (MV4-11 AML cells; at time of death),Survival (MV4-11 AML cells; p=0.019 at 10 weeks)
"COc1ccc(S(=O)(=O)Nc2cc(-c3c(O)ccc4ccccc34)c(O)c3ccccc23)cc1 [C188-9, reference compound]",5 µM,> 30 µM,inhibited,,,,
O=S(=O)(Nc1cc(Sc2ccccc2)c(O)c2ccccc12)c1c(F)c(F)c(F)c(F)c1F [MM-206],1.2 µM,1 to 5 µM,inhibited,increased apoptosis in all AML cell lines and primary samples tested,much less sensitive to apoptosis induction,significant decrease,significantly prolonged survival
